According to ChEMBL document CHEMBL4041520, “Novel pyrimidine-2,4-dione-1,2,3-triazole and furo[2,3-d]pyrimidine-2-one-1,2,3-triazole hybrids as potential anti-cancer agents: Synthesis, computational and X-ray analysis and biological evaluation” (Eur J Med Chem, 2017):
Activity calls are given as the source filed them. The calls are words filed in the database; no cut-off is given here.

How the values were obtained:
A549 = assay: Antiproliferative activity against human A549 cells after 72 hrs by MTT assay; format: functional, cell-based; details: A549, 72 h
How it was run: (§1)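 Monolayers grown in DMEM with 10% FBS and 2 mM L-glutamine at 37 °C, 5% CO2. Cells seeded at 5000 per well on day 0. Compounds added in five 10-fold dilutions (0.01–100 µM), DMSO ≤0.1%, for 72 h. MTT absorbance converted to percentage growth versus untreated wells. IC50 by linear regression of the dose-response curve; highest concentration reported when not reached. Quadruplicate points, three experiments.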

HepG2 [1] = assay: Antiproliferative activity against human HepG2 cells after 72 hrs by MTT assay; format: functional, cell-based; details: HepG2, 72 h; how it was run: as §1
CFPAC-1 = assay: Antiproliferative activity against human CFPAC-1 cells after 72 hrs by MTT assay; format: functional, cell-based; details: CFPAC-1, 72 h; how it was run: as §1
HeLa [2] = assay: Antiproliferative activity against human HeLa cells after 72 hrs by MTT assay; format: functional, cell-based; how it was run: as §1
SW-620 = assay: Antiproliferative activity against human SW620 cells after 72 hrs by MTT assay; format: functional, cell-based; details: SW-620, 72 h; how it was run: as §1
NIH3T3 = assay: Antiproliferative activity against mouse NIH/3T3 cells after 72 hrs by MTT assay; format: cell-based; details: NIH3T3, 72 h; how it was run: as §1
[3] = target: Wee1-like protein kinase (Homo sapiens) (UniProt P30291); assay: Inhibition of Wee-1 kinase phosphorylation in human HeLa cells at 2 times antiproliferative IC50 after 48 hrs by Western blot method; format: cell-based
How it was run: (§2)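 Cells seeded at 200000 per well and treated at 2× IC50 for 48 h. Lysed in RIPA buffer with protease inhibitors. 50 µg protein run on 12% Tris-glycine gels and transferred to PVDF. Blocked in 4% BSA/TBST, probed overnight at 4 °C with anti-p-SK1, ASAH1 or p-Wee1, then HRP secondary. Chemiluminescent detection; densitometry normalized to alpha-tubulin. Two independent experiments, mean ± SD.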

[4] = target: Wee1-like protein kinase (Homo sapiens) (UniProt P30291); assay: Inhibition of Wee-1 kinase in human HeLa cells assessed as reduction in SK1 phosphorylation at 2 times antiproliferative IC50 after 48 hrs by Western blot method; format: cell-based; how it was run: as §2
[5] = target: Wee1-like protein kinase (Homo sapiens) (UniProt P30291); assay: Inhibition of Wee-1 kinase in human HeLa cells assessed as downregulation of ASAH at 2 times antiproliferative IC50 after 48 hrs by Western blot method; format: cell-based; how it was run: as §2
HeLa [6] = assay: Induction of apoptosis in human HeLa cells assessed as late apoptotic cells at 2 times antiproliferative IC50 after 48 hrs by Annexin-V FITC/propidium iodide staining based fluorescence microscopic method (reference value: 2.3%); format: functional
How it was run: (§3)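 Cells seeded in 8-well chamber slides and exposed to compound at 2× IC50 for 48 h. After washing in incubation buffer, Annexin-V-FITC labelling for 15 min at room temperature. Cells fixed with 20% glycerol; PI used as nuclear stain. Scored by fluorescence microscopy as viable (PI-/AnnV-), early apoptotic (PI-/AnnV+), late apoptotic/primary necrotic (PI+/AnnV+) or secondary necrotic (PI+) percentages.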

HeLa [7] = assay: Induction of apoptosis in human HeLa cells assessed as viable cells at 2 times antiproliferative IC50 after 48 hrs by Annexin-V FITC/propidium iodide staining based fluorescence microscopic method (reference value: 75%); format: functional; how it was run: as §3
HeLa [8] = assay: Induction of apoptosis in human HeLa cells assessed as early apoptotic cells at 2 times antiproliferative IC50 after 48 hrs by Annexin-V FITC/propidium iodide staining based fluorescence microscopic method (reference value: 20.4%); format: functional; how it was run: as §3
HeLa [9] = assay: Induction of apoptosis in human HeLa cells assessed as secondary necrotic cells at 2 times antiproliferative IC50 after 48 hrs by Annexin-V FITC/propidium iodide staining based fluorescence microscopic method (reference value: 2.3%); format: functional; how it was run: as §3
[10] = Mitochondrial toxicity in human HepG2 cells grown in presence of glucose; format: cell-based
[11] = Mitochondrial toxicity in human HepG2 cells grown in presence of galactose; format: cell-based
How it was run: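 HepG2 kept for more than 5 passages in glucose-free DMEM with 10 mM galactose, 2 mM glutamine, 5 mM HEPES, 10% FBS and 1 mM sodium pyruvate.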

[12] = target: Wee1-like protein kinase (Homo sapiens) (UniProt P30291); assay: Inhibition of Wee-1 kinase phosphorylation in human HepG2 cells at 2 times antiproliferative IC50 after 48 hrs by Western blot method; format: cell-based; how it was run: as §2
[13] = target: Wee1-like protein kinase (Homo sapiens) (UniProt P30291); assay: Inhibition of Wee-1 kinase in human HepG2 cells assessed as reduction in SK1 phosphorylation at 2 times antiproliferative IC50 after 48 hrs by Western blot method; format: cell-based; how it was run: as §2
[14] = target: Wee1-like protein kinase (Homo sapiens) (UniProt P30291); assay: Inhibition of Wee-1 kinase in human HepG2 cells assessed as downregulation of ASAH at 2 times antiproliferative IC50 after 48 hrs by Western blot method; format: cell-based; how it was run: as §2
HepG2 [15] = assay: Induction of apoptosis in human HepG2 cells assessed as late apoptotic cells at 2 times antiproliferative IC50 after 48 hrs by Annexin-V FITC/propidium iodide staining based fluorescence microscopic method relative to control; format: functional; how it was run: as §3
HepG2 [16] = assay: Induction of apoptosis in human HepG2 cells assessed as viable cells at 2 times antiproliferative IC50 after 48 hrs by Annexin-V FITC/propidium iodide staining based fluorescence microscopic method (reference value: 94.2%); format: functional; how it was run: as §3
HepG2 [17] = assay: Induction of apoptosis in human HepG2 cells assessed as early apoptotic cells at 2 times antiproliferative IC50 after 48 hrs by Annexin-V FITC/propidium iodide staining based fluorescence microscopic method (reference value: 0.6%); format: functional; how it was run: as §3
HepG2 [18] = assay: Induction of apoptosis in human HepG2 cells assessed as secondary necrotic cells at 2 times antiproliferative IC50 after 48 hrs by Annexin-V FITC/propidium iodide staining based fluorescence microscopic method (reference value: 5.2%); format: functional; how it was run: as §3

Chain of Wee1-like protein kinase (Homo sapiens) (P30291 whole entry, looked up): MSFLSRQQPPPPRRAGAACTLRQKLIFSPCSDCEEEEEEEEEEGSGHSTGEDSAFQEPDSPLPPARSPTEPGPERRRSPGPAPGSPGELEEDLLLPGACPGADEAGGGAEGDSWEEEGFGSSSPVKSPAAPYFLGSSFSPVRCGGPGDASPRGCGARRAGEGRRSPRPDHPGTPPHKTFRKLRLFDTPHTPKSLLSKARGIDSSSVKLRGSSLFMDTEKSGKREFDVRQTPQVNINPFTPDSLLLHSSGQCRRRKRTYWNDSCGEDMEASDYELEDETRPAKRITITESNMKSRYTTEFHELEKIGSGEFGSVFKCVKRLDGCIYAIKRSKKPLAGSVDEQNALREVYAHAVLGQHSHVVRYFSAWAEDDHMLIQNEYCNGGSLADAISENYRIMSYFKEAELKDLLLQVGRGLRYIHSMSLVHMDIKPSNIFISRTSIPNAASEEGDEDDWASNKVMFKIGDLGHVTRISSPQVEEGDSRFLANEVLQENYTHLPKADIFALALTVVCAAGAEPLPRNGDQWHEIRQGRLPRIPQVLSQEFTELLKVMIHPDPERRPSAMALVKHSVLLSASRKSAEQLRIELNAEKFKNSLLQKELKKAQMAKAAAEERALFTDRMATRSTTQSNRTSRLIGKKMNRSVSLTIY

Row | IC50 (A549) | IC50 (HepG2 [1]) | IC50 (HeLa [2]) | IC50 (SW-620) | inhibition [12] | inhibition [13] | inhibition [14] | SMILES | IC50 (CFPAC-1) | IC50 (NIH3T3) | IC50 [10] | IC50 [11] | Activity (HepG2 [15]) | Activity (HepG2 [16]) | Activity (HepG2 [17]) | Activity (HepG2 [18]) | further results
1 | 5.33 µM | 7.11 µM | 1.64 µM | 7.86 µM |  |  |  | O=c1c(Br)cn(Cc2cn(-c3ccccc3F)nn2)c(=O)n1Cc1cn(-c2ccccc2F)nn1 | 4.53 µM | 0.59 µM | 7.11 µM | 4.67 µM |  |  |  |  | inhibition [3]: inactive; inhibition [4]: inactive; inhibition [5]: inactive; Activity (HeLa [6]): 1.8%; Activity (HeLa [7]): 71.3%; Activity (HeLa [8]): 23.9%; Activity (HeLa [9]): 3%
2 | 25.4 µM | 4.47 µM | 12.6 µM | 9.82 µM | Active | inactive | inactive | O=c1c(Br)cn(Cc2cn(-c3ccc(F)cc3)nn2)c(=O)n1Cc1cn(-c2ccc(F)cc2)nn1 | 6.87 µM | 0.07 µM | 4.78 µM | 4.57 µM | 0% | 72.9% | 26.6% | 0.5% | 
3 | 7.41 µM | 3.62 µM | 6.13 µM | 5.63 µM | Active | Active | Active | O=c1c(Br)cn(Cc2cn(-c3ccc(Cl)cc3)nn2)c(=O)n1Cc1cn(-c2ccc(Cl)cc2)nn1 | 5.92 µM | 0.37 µM | 3.82 µM | 7.1 µM | 0% | 50% | 34.8% | 15.2% | 
